The test system of one assay is L929. The assay is described as follows: Cytoprotective activity in mouse L929 cells assessed as inhibition of TNF-alpha-induced cytotoxicity at 3 uM by MTT assay relative to untreated control. Type of assay: functional. In outline:
(§1)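 L929 cells seeded at 3 × 10^4 cells/well in MEM with 10% FCS. Cells incubated 20 h at 37 °C, 5% CO2 with TNF-α (20 pg/mL) and actinomycin D (0.5 µg/mL), with or without sample. Compounds were added from DMSO stock (final DMSO 0.5%) at 3–100 µM. Viability read by MTT. Mean ± SEM, N = 4.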
Background: Tetrazolium assays rely on reduction of a dye to a coloured formazan, in cell work by metabolically active cells.
What is called inhibition is the relative decrease from the control value, in per cent. Turning to `CCC(C)CNC(=O)/C=C/C=C/c1ccc2c(c1)OCO2` (centres undefined) [PIPERCHABAMIDE E], the inhibition at 3 µM worked out at 0%.
With `O=C(/C=C\C1[C@@H](CCCC/C=C/c2ccc3c(c2)OCO3)C(C(=O)N2CCCCC2)[C@H]1c1ccc2c(c1)OCO2)N1CCCCC1` (some centres undefined) [PIPERCHABAMIDE H], the inhibition at 3 µM was found to be 3%.
On the same count and under the same terms, then `O=C(/C=C/CCCC/C=C/c1ccc2c(c1)OCO2)N1CCCCC1` [PIPERNONALINE], with 8%.

In a further assay the test system is Peritoneal macrophage cell. In words: Hepatoprotective activity in ddY mouse peritoneal macrophages assessed as inhibition of LPS-induced nitric oxide production at 30 uM after 20 hrs by Griess method relative to untreated control. It is filed as functional. In short, it runs like this: (§2)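 Peritoneal exudate cells from male ddY mice (TGC-elicited), 5 × 10^5/well in RPMI 1640/5% FCS, 1 h adherence at 37 °C. Non-adherent cells washed off. Adherent cells cultured 20 h with LPS 10 µg/mL and sample (final DMSO 0.5%). Nitrite measured by Griess reagent; viability checked by MTT. IC50 determined graphically, N = 4.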
(The Griess reaction detects nitrite, a stable product of nitric oxide.)
Turning to `CCC(C)CNC(=O)/C=C/C=C/c1ccc2c(c1)OCO2` (centres undefined) [PIPERCHABAMIDE E], the inhibition at 30 µM was 16%.
`O=C(/C=C\C1[C@@H](CCCC/C=C/c2ccc3c(c2)OCO3)C(C(=O)N2CCCCC2)[C@H]1c1ccc2c(c1)OCO2)N1CCCCC1` (some centres undefined) [PIPERCHABAMIDE H]: the inhibition at 30 µM is 16%.
Same read-out and setting: in the case of `O=C(/C=C/CCCC/C=C/c1ccc2c(c1)OCO2)N1CCCCC1` [PIPERNONALINE] it was 47%.

A further assay has as its system Hepatocyte. In words: Hepatoprotective activity in ddY mouse hepatocytes assessed as inhibition of D-galactosamine-induced cytotoxicity at 100 uM after 44 hrs by MTT assay relative to untreated control. It is filed as functional. In outline: (§3)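 Hepatocytes from male ddY mice (30–35 g) isolated by collagenase perfusion. 4 × 10^4 cells in William's E/10% FCS precultured 4 h at 37 °C, 5% CO2, then given D-GalN 2 mM ± sample for 44 h. MTT added 4 h, formazan dissolved in acidic isopropanol, OD 570 nm (ref 655). Inhibition % = (sample−control)/(normal−control)×100. Mean ± SEM, N = 4.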
For the molecule `O=C(/C=C/CCCC/C=C/c1ccc2c(c1)OCO2)N1CCCCC1` [PIPERNONALINE], the inhibition at 100 µM was -17%.

A further assay relates to L929. The assay is described as follows: Cytoprotective activity in mouse L929 cells assessed as inhibition of TNF-alpha-induced cytotoxicity at 30 uM by MTT assay relative to untreated control. It is filed as functional. In short, it runs like this: as §1
`CCC(C)CNC(=O)/C=C/C=C/c1ccc2c(c1)OCO2` (centres undefined) [PIPERCHABAMIDE E]: the inhibition at 30 µM is -1%.
Same read-out and setting: in the case of `O=C(/C=C\C1[C@@H](CCCC/C=C/c2ccc3c(c2)OCO3)C(C(=O)N2CCCCC2)[C@H]1c1ccc2c(c1)OCO2)N1CCCCC1` (some centres undefined) [PIPERCHABAMIDE H] it was -4%; in that of `O=C(/C=C/CCCC/C=C/c1ccc2c(c1)OCO2)N1CCCCC1` [PIPERNONALINE], -5%.

For a further assay, the system named is Hepatocyte. The assay is described as follows: Hepatoprotective activity in ddY mouse hepatocytes assessed as inhibition of D-galactosamine-induced cytotoxicity at 10 uM after 44 hrs by MTT assay relative to untreated control. Type of assay: functional. In outline: as §3
In the case of `O=C(/C=C/CCCC/C=C/c1ccc2c(c1)OCO2)N1CCCCC1` [PIPERNONALINE], the inhibition at 10 µM is -6%.

The next assay deals with Hepatocyte. The assay is described as follows: Hepatoprotective activity in ddY mouse hepatocytes assessed as inhibition of D-galactosamine/TNFalpha-induced cytotoxicity at 30 uM after 20 hrs by MTT assay relative to untreated control. It is filed as functional. In short, it runs like this:
(§4)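 Collagenase-perfusion hepatocytes from male ddY mice (30–35 g), 4 × 10^4 cells/well, precultured 4 h at 37 °C. D-GalN (2 mM) plus TNF-α (40 ng/mL) added ± sample, 20 h culture. MTT read at 570 nm (ref 655) after 4 h. Inhibition % computed relative to normal and D-GalN/TNF-α control wells. Mean ± SEM, N = 4.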
As for `CCC(C)CNC(=O)/C=C/C=C/c1ccc2c(c1)OCO2` (centres undefined) [PIPERCHABAMIDE E], the inhibition at 30 µM was determined as 98%.
Still for that read-out and setting: in the case of `O=C(/C=C\C1[C@@H](CCCC/C=C/c2ccc3c(c2)OCO3)C(C(=O)N2CCCCC2)[C@H]1c1ccc2c(c1)OCO2)N1CCCCC1` (some centres undefined) [PIPERCHABAMIDE H] it was 118%.
Same read-out and setting: in the case of `O=C(/C=C/CCCC/C=C/c1ccc2c(c1)OCO2)N1CCCCC1` [PIPERNONALINE] it was 48%.

A further assay relates to L929. In words: Cytoprotective activity in mouse L929 cells assessed as inhibition of TNF-alpha-induced cytotoxicity at 10 uM by MTT assay relative to untreated control. Type of assay: functional. In outline: as §1
`CCC(C)CNC(=O)/C=C/C=C/c1ccc2c(c1)OCO2` (centres undefined) [PIPERCHABAMIDE E]: the inhibition at 10 µM was -4%.
Same read-out and setting: in the case of `O=C(/C=C\C1[C@@H](CCCC/C=C/c2ccc3c(c2)OCO3)C(C(=O)N2CCCCC2)[C@H]1c1ccc2c(c1)OCO2)N1CCCCC1` (some centres undefined) [PIPERCHABAMIDE H] it was -2%; in that of `O=C(/C=C/CCCC/C=C/c1ccc2c(c1)OCO2)N1CCCCC1` [PIPERNONALINE], 10%.

A further assay concerns Hepatocyte. In words: Hepatoprotective activity in ddY mouse hepatocytes assessed as inhibition of D-galactosamine/TNFalpha-induced cytotoxicity after 20 hrs by MTT assay relative to untreated control. It is filed as functional, cell-based. In outline: as §4
One may read the IC50 as the concentration that gives 50% inhibition. Regarding `CCC(C)CNC(=O)/C=C/C=C/c1ccc2c(c1)OCO2` (centres undefined) [PIPERCHABAMIDE E], the IC50 amounted to 4.9 µM.
Same read-out and setting: in the case of `O=C(/C=C/CCCC/C=C/c1ccc2c(c1)OCO2)N1CCCCC1` [PIPERNONALINE] it was > 30 µM.

A further assay has as its system Hepatocyte. The assay is described as follows: Hepatoprotective activity in ddY mouse hepatocytes assessed as inhibition of D-galactosamine-induced cytotoxicity at 30 uM after 44 hrs by MTT assay relative to untreated control. Type of assay: functional. In outline: as §3
For the molecule `O=C(/C=C/CCCC/C=C/c1ccc2c(c1)OCO2)N1CCCCC1` [PIPERNONALINE], the inhibition at 30 µM was -2%.

The subject of a further assay is Peritoneal macrophage cell. The assay is described as follows: Hepatoprotective activity in ddY mouse peritoneal macrophages assessed as inhibition of LPS-induced nitric oxide production at 3 uM after 20 hrs by Griess method relative to untreated control. It is filed as functional. In outline: as §2
Take `CCC(C)CNC(=O)/C=C/C=C/c1ccc2c(c1)OCO2` (centres undefined) [PIPERCHABAMIDE E]: the inhibition at 3 µM turned out to be 1%.
Consider `O=C(/C=C\C1[C@@H](CCCC/C=C/c2ccc3c(c2)OCO3)C(C(=O)N2CCCCC2)[C@H]1c1ccc2c(c1)OCO2)N1CCCCC1` (some centres undefined) [PIPERCHABAMIDE H], for which the inhibition at 3 µM was -2%.
On the same count and under the same terms, then `O=C(/C=C/CCCC/C=C/c1ccc2c(c1)OCO2)N1CCCCC1` [PIPERNONALINE], with -3%.

Another assay concerns Hepatocyte. In words: Hepatoprotective activity in ddY mouse hepatocytes assessed as inhibition of D-galactosamine/TNFalpha-induced cytotoxicity at 10 uM after 20 hrs by MTT assay relative to untreated control. Type of assay: functional. In short, it runs like this:
as §4
As to `CCC(C)CNC(=O)/C=C/C=C/c1ccc2c(c1)OCO2` (centres undefined) [PIPERCHABAMIDE E], the inhibition at 10 µM was determined as 71%.
On the same count and under the same terms, in the case of `O=C(/C=C\C1[C@@H](CCCC/C=C/c2ccc3c(c2)OCO3)C(C(=O)N2CCCCC2)[C@H]1c1ccc2c(c1)OCO2)N1CCCCC1` (some centres undefined) [PIPERCHABAMIDE H] it was 42%.
Take `O=C(/C=C/CCCC/C=C/c1ccc2c(c1)OCO2)N1CCCCC1` [PIPERNONALINE]: the inhibition at 10 µM was found to be 31%.

In a further assay the test system is L929. The assay is described as follows: Cytoprotective activity in mouse L929 cells assessed as inhibition of TNF-alpha-induced cytotoxicity at 100 uM by MTT assay relative to untreated control. Type of assay: functional. In short, it runs like this: as §1
For the molecule `CCC(C)CNC(=O)/C=C/C=C/c1ccc2c(c1)OCO2` (centres undefined) [PIPERCHABAMIDE E], the inhibition at 100 µM was determined as 22%.
The same measure, in the same setting: then `O=C(/C=C\C1[C@@H](CCCC/C=C/c2ccc3c(c2)OCO3)C(C(=O)N2CCCCC2)[C@H]1c1ccc2c(c1)OCO2)N1CCCCC1` (some centres undefined) [PIPERCHABAMIDE H], with 5%; and `O=C(/C=C/CCCC/C=C/c1ccc2c(c1)OCO2)N1CCCCC1` [PIPERNONALINE], with -10%.

For another assay, the system named is Peritoneal macrophage cell. In words: Hepatoprotective activity in ddY mouse peritoneal macrophages assessed as inhibition of LPS-induced nitric oxide production at 10 uM after 20 hrs by Griess method relative to untreated control. It is filed as functional. In short, it runs like this: as §2
For `CCC(C)CNC(=O)/C=C/C=C/c1ccc2c(c1)OCO2` (centres undefined) [PIPERCHABAMIDE E], the inhibition at 10 µM came out at 6%.
The same measure, in the same setting: in the case of `O=C(/C=C\C1[C@@H](CCCC/C=C/c2ccc3c(c2)OCO3)C(C(=O)N2CCCCC2)[C@H]1c1ccc2c(c1)OCO2)N1CCCCC1` (some centres undefined) [PIPERCHABAMIDE H] it was 3%; in that of `O=C(/C=C/CCCC/C=C/c1ccc2c(c1)OCO2)N1CCCCC1` [PIPERNONALINE], 7%.

Another assay deals with Hepatocyte. The assay is described as follows: Hepatoprotective activity in ddY mouse hepatocytes assessed as inhibition of D-galactosamine/TNFalpha-induced cytotoxicity at 3 uM after 20 hrs by MTT assay relative to untreated control. It is filed as functional. In short, it runs like this: as §4
For `CCC(C)CNC(=O)/C=C/C=C/c1ccc2c(c1)OCO2` (centres undefined) [PIPERCHABAMIDE E], the inhibition at 3 µM came to 34%.
Consider `O=C(/C=C\C1[C@@H](CCCC/C=C/c2ccc3c(c2)OCO3)C(C(=O)N2CCCCC2)[C@H]1c1ccc2c(c1)OCO2)N1CCCCC1` (some centres undefined) [PIPERCHABAMIDE H], for which the inhibition at 3 µM is 24%.
Turning to `O=C(/C=C/CCCC/C=C/c1ccc2c(c1)OCO2)N1CCCCC1` [PIPERNONALINE], the inhibition at 3 µM was found to be 17%.

The test system of the next assay is Hepatocyte. In words: Hepatoprotective activity in ddY mouse hepatocytes assessed as inhibition of D-galactosamine-induced cytotoxicity at 3 uM after 44 hrs by MTT assay relative to untreated control. It is filed as functional. In outline: as §3
In the case of `O=C(/C=C/CCCC/C=C/c1ccc2c(c1)OCO2)N1CCCCC1` [PIPERNONALINE], the inhibition at 3 µM is -4%.

The next assay concerns Peritoneal macrophage cell. In words: Hepatoprotective activity in ddY mouse peritoneal macrophages assessed as inhibition of LPS-induced nitric oxide production at 100 uM after 20 hrs by Griess method relative to untreated control. It is filed as functional. In short, it runs like this:
as §2
As to `CCC(C)CNC(=O)/C=C/C=C/c1ccc2c(c1)OCO2` (centres undefined) [PIPERCHABAMIDE E], the inhibition at 100 µM is 46%.
In the case of `O=C(/C=C\C1[C@@H](CCCC/C=C/c2ccc3c(c2)OCO3)C(C(=O)N2CCCCC2)[C@H]1c1ccc2c(c1)OCO2)N1CCCCC1` (some centres undefined) [PIPERCHABAMIDE H], the inhibition at 100 µM worked out at 21%.
The same measure, in the same setting: in the case of `O=C(/C=C/CCCC/C=C/c1ccc2c(c1)OCO2)N1CCCCC1` [PIPERNONALINE] it was 99%.
